# Data reported in ChEMBL document CHEMBL1132232, “7alpha-Iodo and 7alpha-fluoro steroids as androgen receptor-mediated imaging agents” (J Med Chem, 1999).
# How the values were obtained:
# Rattus norvegicus [1] = experiment: Distribution of tissue Radioactivity following Intravenous injection into castrated male rat thyroid at 0.5 hours time; assay type: ADME, organism-based, Thyroid gland; settings: in vivo
# In short: (§1)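 Male Sprague–Dawley rats, about 250 g, were castrated and injected the next day via the tail vein with 5.4 μCi (2.4 pmol) of 125I tracer in ethanol/saline (1:4). There were 5–6 rats per group. At 0.5, 1, 2 or 4 h, rats were ether-anesthetized and killed by exsanguination. Tissues were dissected, weighed and counted, giving % injected dose/g and prostate/blood ratios.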
# Rattus norvegicus [2] = experiment: Distribution of tissue Radioactivity following subcutaneous injection of […] of 5-alpha-DHT 15 min before the administration of the [125I]- tracer castrated male rat thyroid at 1 hour time; assay type: ADME, organism-based, Thyroid gland; settings: in vivo, sc
# Rattus norvegicus [3] = experiment: Distribution of tissue Radioactivity following subcutaneous injection of […] of 5-alpha-DHT 15 min before the administration of the [125I]- tracer castrated male rat liver at 1 hour time; assay type: ADME, organism-based; settings: in vivo, sc
# In short: (§2)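 Castrated male Sprague–Dawley rats, about 250 g, received 5α-DHT subcutaneously in propylene glycol/saline (3:2) 15 min before a tail-vein 125I tracer (5.4 μCi, 2.4 pmol, in ethanol/saline 1:4). There were 5–6 rats per group. At 1 h, rats were ether-anesthetized and exsanguinated. Tissues were weighed and counted as % injected dose/g, plus the prostate/blood ratio.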
# [4] = target: T1, Androgen receptor (Homo sapiens) (UniProt P10275); settings: CV-1
# T1 sequence (whole entry): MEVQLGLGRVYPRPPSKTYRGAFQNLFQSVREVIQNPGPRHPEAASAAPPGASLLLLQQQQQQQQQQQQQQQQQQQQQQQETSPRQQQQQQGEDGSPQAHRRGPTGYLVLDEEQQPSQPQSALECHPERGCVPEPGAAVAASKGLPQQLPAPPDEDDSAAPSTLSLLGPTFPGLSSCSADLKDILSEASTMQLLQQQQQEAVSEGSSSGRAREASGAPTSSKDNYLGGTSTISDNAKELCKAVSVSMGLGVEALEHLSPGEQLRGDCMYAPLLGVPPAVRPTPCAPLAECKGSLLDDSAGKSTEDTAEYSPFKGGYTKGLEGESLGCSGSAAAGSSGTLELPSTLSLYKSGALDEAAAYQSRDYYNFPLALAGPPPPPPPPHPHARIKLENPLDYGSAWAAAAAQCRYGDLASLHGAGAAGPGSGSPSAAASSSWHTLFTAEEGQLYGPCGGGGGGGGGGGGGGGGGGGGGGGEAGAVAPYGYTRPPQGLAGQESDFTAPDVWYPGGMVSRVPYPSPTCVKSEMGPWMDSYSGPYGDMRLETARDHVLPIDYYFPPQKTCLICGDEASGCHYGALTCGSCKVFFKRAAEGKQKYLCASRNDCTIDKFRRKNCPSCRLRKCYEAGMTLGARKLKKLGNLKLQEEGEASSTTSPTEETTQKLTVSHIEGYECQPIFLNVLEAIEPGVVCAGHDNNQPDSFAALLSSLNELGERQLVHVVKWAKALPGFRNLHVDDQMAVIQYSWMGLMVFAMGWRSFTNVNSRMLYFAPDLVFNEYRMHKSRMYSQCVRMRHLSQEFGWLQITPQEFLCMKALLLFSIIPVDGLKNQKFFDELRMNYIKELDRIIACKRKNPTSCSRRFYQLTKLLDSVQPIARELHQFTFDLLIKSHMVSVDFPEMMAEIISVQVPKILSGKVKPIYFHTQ
# Rattus norvegicus [5] = experiment: Distribution of tissue Radioactivity following Intravenous injection into castrated male rat prostate/blood at 0.5 hours time; assay type: ADME, organism-based; settings: in vivo; in short: as §1
# Rattus norvegicus [6] = experiment: Distribution of tissue Radioactivity following Intravenous injection into castrated male rat liver at 0.5 hours time; assay type: ADME, organism-based; settings: in vivo; in short: as §1
# Rattus norvegicus [7] = experiment: Distribution of tissue Radioactivity following Intravenous injection into castrated male rat liver at 2 hours time; assay type: ADME, organism-based; settings: in vivo; in short: as §1
# Rattus norvegicus [8] = experiment: Distribution of tissue Radioactivity following Intravenous injection into castrated male rat kidney at 0.5 hours time; assay type: ADME, organism-based; settings: in vivo; in short: as §1
# Rattus norvegicus [9] = experiment: Distribution of tissue Radioactivity following Intravenous injection into castrated male rat thyroid at 1 hour time; assay type: ADME, organism-based, Thyroid gland; settings: in vivo; in short: as §1
# Rattus norvegicus [10] = experiment: Distribution of tissue Radioactivity following Intravenous injection into castrated male rat liver at 1 hour time; assay type: ADME, organism-based; settings: in vivo; in short: as §1
# Rattus norvegicus [11] = experiment: Distribution of tissue Radioactivity following subcutaneous injection of […] of 5-alpha-DHT 15 min before the administration of the [125I]- tracer castrated male rat prostate/blood at 1 hour time; assay type: ADME, organism-based; settings: in vivo, sc; in short: as §2
# Rattus norvegicus [12] = experiment: Distribution of tissue Radioactivity following Intravenous injection into castrated male rat prostate at 0.5 hours time; assay type: ADME, organism-based, Prostate gland; settings: in vivo; in short: as §1
# Rattus norvegicus [13] = experiment: Distribution of tissue Radioactivity following Intravenous injection into castrated male rat fat at 2 hours time; assay type: ADME, organism-based, Adipose tissue; settings: in vivo; in short: as §1
# Rattus norvegicus [14] = experiment: Distribution of tissue Radioactivity following Intravenous injection into castrated male rat liver at 4 hours time; assay type: ADME, organism-based; settings: in vivo; in short: as §1
# Rattus norvegicus [15] = experiment: Distribution of tissue Radioactivity following Intravenous injection into castrated male rat kidney at 4 hours time; assay type: ADME, organism-based; settings: in vivo; in short: as §1
# Rattus norvegicus [16] = experiment: Distribution of tissue Radioactivity following Intravenous injection into castrated male rat thyroid at 2 hours time; assay type: ADME, organism-based, Thyroid gland; settings: in vivo; in short: as §1
# Rattus norvegicus [17] = experiment: Distribution of tissue Radioactivity following Intravenous injection into castrated male rat muscle at 1 hour time; assay type: ADME, organism-based; settings: in vivo; in short: as §1
# Rattus norvegicus [18] = experiment: Distribution of tissue Radioactivity following Intravenous injection into castrated male rat prostate at 4 hours time; assay type: ADME, organism-based, Prostate gland; settings: in vivo; in short: as §1
# Rattus norvegicus [19] = experiment: Distribution of tissue Radioactivity following Intravenous injection into castrated male rat muscle at 4 hours time; assay type: ADME, organism-based; settings: in vivo; in short: as §1
# Rattus norvegicus [20] = experiment: Distribution of tissue Radioactivity following Intravenous injection into castrated male rat lung at 4 hours time; assay type: ADME, organism-based; settings: in vivo; in short: as §1
# Rattus norvegicus [21] = experiment: Distribution of tissue Radioactivity following subcutaneous injection of […] of 5-alpha-DHT 15 min before the administration of the [125I]- tracer castrated male rat muscle at 1 hour time; assay type: ADME, organism-based; settings: in vivo, sc; in short: as §2
# Rattus norvegicus [22] = experiment: Distribution of tissue Radioactivity following Intravenous injection into castrated male rat blood at 2 hours time; assay type: ADME, organism-based; settings: in vivo; in short: as §1
# Rattus norvegicus [23] = experiment: Distribution of tissue Radioactivity following Intravenous injection into castrated male rat prostate/blood at 1 hours time; assay type: ADME, organism-based; settings: other tissue; in short: as §1
# Rattus norvegicus [24] = experiment: Distribution of tissue Radioactivity following subcutaneous injection of […] of 5-alpha-DHT 15 min before the administration of the [125I]- tracer castrated male rat kidney at 1 hour time; assay type: ADME, organism-based; settings: in vivo, sc; in short: as §2
# Rattus norvegicus [25] = experiment: Distribution of tissue Radioactivity following Intravenous injection into castrated male rat thyroid at 4 hours time; assay type: ADME, organism-based, Thyroid gland; settings: in vivo; in short: as §1
compound,measurement,setting,value
C[C@]12CCC(=O)CC1C[C@@H](I)[C@@H]1[C@@H]2CC[C@@]2(C)[C@H]1CC[C@]2(C)O (stereo not given in full),Biodistribution,Rattus norvegicus [1],1.58%
same,Biodistribution,Rattus norvegicus [2],3.55%
same,Dose/g,Rattus norvegicus [3],0.36%
same,RSA,[4],28
same,Dose/g,Rattus norvegicus [5],0.7%
same,Dose/g,Rattus norvegicus [6],0.31%
same,Biodistribution,Rattus norvegicus [7],0.23%
same,Biodistribution,Rattus norvegicus [8],0.26%
same,Dose/g,Rattus norvegicus [9],4.07%
same,Biodistribution,Rattus norvegicus [10],0.29%
same,Dose/g,Rattus norvegicus [11],0.66%
same,Biodistribution,Rattus norvegicus [12],0.21%
same,Dose/g,Rattus norvegicus [13],0.2%
same,Dose/g,Rattus norvegicus [14],0.24%
same,Biodistribution,Rattus norvegicus [15],0.23%
same,Dose/g,Rattus norvegicus [16],3.55%
same,Dose/g,Rattus norvegicus [17],0.07%
same,Biodistribution,Rattus norvegicus [18],0.44%
same,Biodistribution,Rattus norvegicus [19],0.07%
same,Dose/g,Rattus norvegicus [20],0.28%
same,Biodistribution,Rattus norvegicus [21],0.08%
same,Biodistribution,Rattus norvegicus [22],0.31%
same,Biodistribution,Rattus norvegicus [23],1.17%
same,Biodistribution,Rattus norvegicus [24],0.3%
same,Biodistribution,Rattus norvegicus [25],9.7%
